Data published in PubChem BioAssay AID1665 (Sanford-Burnham Center for Chemical Genomics, 2009).
The campaign covered roughly 190,000 compounds. About 590 (0.31%) were called active.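 The calls were made as follows: active = nuclear translocation activity above 50% at 5 µM, with a well cell count of 50 or more; inconclusive = wells under 50 cells across six images, flagged as toxic; inactive = the rest.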 The entries come from a sample that favours actives as a whole.

Test: modulators of beta-catenin nuclear translocation, primary screen, imaging, HeLa cells, immunofluorescence, high-content (AID 1665);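 as to nuclear translocation activity: per-cell ratio of nuclear to cytoplasmic median beta-catenin stain intensity; plate controls were DMSO negative control for no effect and GSK-3 inhibitor IX positive control for full effect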
Conditions: at 5 µM; cell count: measured here: cell count, cytotoxicity flag; nuclear translocation activity: stronger effect = higher value
Summary of the method: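 System: HeLa cells, endogenous beta-catenin; compound dosing: 5 µM primary single dose, 0.1% DMSO, 0.02–20 µM confirmation series; incubation: 24 h compound exposure at 37°C, 5% CO2; signal: beta-catenin immunofluorescence imaging with DAPI; evaluation: % activation, nuclear-to-cytoplasmic median beta-catenin signal ratio per cell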

Compound	cell count	nuclear translocation activity
O=C(Nc1ccc(S(=O)(=O)Nc2nccs2)cc1)c1cccc(S(=O)(=O)N2CCOCC2)c1	1290 cells	0.8% (inactive)
CCN(CC)c1ccc(/C=N/NC(=O)c2cnccn2)c(O)c1	1050 cells	12.5% (inactive)
O=C(O)CC1(CC(=O)Nc2cccc(C(F)(F)F)c2)CCCC1	1260 cells	0.5% (inactive)
CC(C)Cc1ccc(C(C)C(=N)N)cc1 (stereo unspecified)	1310 cells	1.1% (inactive)
O=C(Nc1ccc(S(=O)(=O)N2CCOCC2)cc1)c1ccc2ncsc2c1	1420 cells	-1.2% (inactive)
COc1cccc(C2Nc3cccc4cccc(c34)N2)c1	1290 cells	-0.1% (inactive)
COC(=O)c1cc(N2CCNCC2)nc2ccccc12	1220 cells	1.7% (inactive)
CSc1ccc(/C=N\NC(=O)COc2ccc(Cl)cc2Br)cc1	812 cells	-1.4% (inactive)
COc1ccc(C(=O)n2nc(-c3ccc(C)cc3)nc2N)cc1OC	579 cells	100% (active)
COc1ccc(OCC(=O)NNC(=O)c2cccc(C)c2)cc1	1060 cells	-0.2% (inactive)
Cc1cc(-c2n[nH]c(=S)n2/N=C/c2ccco2)n[nH]1	1280 cells	-0.9% (inactive)
CCOCCn1c(-c2ccccc2)nc2ccccc21	1340 cells	-0.7% (inactive)
Cn1c(SCC(=O)N2CCOCC2)nnc1-c1ccc2ncccc2c1	1320 cells	0.1% (inactive)
N/C(=N\OC(=O)CCn1cccc(C(F)(F)F)c1=O)c1ccc(OC(F)(F)F)cc1	1280 cells	-1.4% (inactive)
Nc1ccc(C(=O)OCC(=O)NC2CCS(=O)(=O)C2)cc1[N+](=O)[O-] (stereo unspecified)	1260 cells	-3.1% (inactive)
O=C(NCCc1c[nH]c2ccc(Cl)cc12)c1ccc([N+](=O)[O-])cc1	1380 cells	1.3% (inactive)
Nc1nc(SC23CC4CC(CC(C4)C2)C3)ns1	1340 cells	0.7% (inactive)
CC1=NNC(=O)C1CCC(=O)N/N=C(\C)c1ccc(Cl)cc1 (stereo unspecified)	1240 cells	0.6% (inactive)
Cc1[nH]n(-c2ccccc2)c(=O)c1N=Nc1ccccc1C(=O)N1CCCCC1	1360 cells	0.5% (inactive)
CN(c1ccccc1)S(=O)(=O)c1ccc(Cl)c(C(=O)OCC(=O)NCc2ccco2)c1	1260 cells	-0.2% (inactive)
Cc1ccc(NC(=O)/C(=C\c2ccccc2)NC(=O)c2ccco2)cc1	1370 cells	0.2% (inactive)

Compound	cell count	nuclear translocation activity
CCOc1cccc(C(=O)Nc2cccnc2)c1	1110 cells	-2.1% (inactive)
CC(/C=C/C1(O)C(C)CC(=O)CC1(C)C)OC1OC(CO)C(O)C(O)C1O (stereo unspecified)	1080 cells	-3% (inactive)
Cc1ccc(/C=N/NC(=S)Nc2cccc(S(=O)(=O)N(C)C)c2)o1	1210 cells	2.8% (inactive)
O=C(CSc1nnc(SCc2ccc(F)cc2)s1)Nc1ccc(C(=O)O)cc1	1300 cells	-1% (inactive)
COc1ccc(CCNC(=O)C(=O)Nc2ccc3nc4n(c(=O)c3c2)CCCCC4)cc1OC	1400 cells	0.2% (inactive)
COC(=O)c1ccc(S(=O)(=O)NCc2ccccc2)n1C	1270 cells	0.3% (inactive)
COc1ccc(C(=O)CN2C(=O)NC(C)(c3ccc(C)cc3)C2=O)cc1OC (stereo unspecified)	931 cells	-3.5% (inactive)
C=CCOC(=O)C1=C(C)NC(SCC(=O)OCC)=C(C#N)C1c1ccc(C)cc1 (stereo unspecified)	1350 cells	0.1% (inactive)
CC(=O)NC1=NN(C(C)=O)C(C)(c2ccc(Cl)s2)S1 (stereo unspecified)	101 cells	68.6% (active)
COC(=O)CNc1nc(Cl)nc(N2CCC(C)CC2)n1	1320 cells	-0.1% (inactive)
CC[C@]1(O)C[C@@H]2CN(CCc3c([nH]c4ccccc34)[C@@](C(=O)OC)(c3cc4c(cc3OC)N(C)[C@H]3[C@@](O)(C(=O)OC)[C@H](OC(C)=O)[C@]5(CC)C=CCN6CC[C@]43[C@@H]65)C2)C1	560 cells	-2% (inactive)
CCOc1cccc(-n2nnnc2-c2ccc(OC)cc2)c1	184 cells	63.9% (active)
Cc1ccc(/C=N/NC(=O)CSc2ccccn2)o1	1300 cells	0.7% (inactive)
NS(=O)(=O)c1ccc(NC2=CC(c3ccc(F)cc3)N(c3ccc(S(N)(=O)=O)cc3)C2=O)cc1 (stereo unspecified)	1320 cells	0.9% (inactive)
Oc1ccc(N=Cc2c(O)ccc3ccccc23)cc1	1240 cells	-1.5% (inactive)
O=C(O)C(NS(=O)(=O)c1cccc2nsnc12)c1ccccc1 (stereo unspecified)	1330 cells	-1% (inactive)
Cn1nccc1NC(=O)Nc1ccc(OC(F)(F)F)cc1	1280 cells	0.7% (inactive)
CCc1cccc(CC)c1NC(=S)Nc1ccc2cn[nH]c2c1	1270 cells	0.8% (inactive)
NC(=O)N/N=C\c1cccs1	1280 cells	0.1% (inactive)
C=CC1C(OC2OC(CO)C(O)C(O)C2O)OC=C(C(=O)OC)C1CC1CC(=O)CC(CC(=O)CCc2ccc(O)cc2)O1 (stereo unspecified)	387 cells	79.8% (active)
Cc1ccccc1-c1nc(C#N)c(NCc2ccco2)o1	1080 cells	-3.1% (inactive)

Compound	cell count	nuclear translocation activity
CCOc1ccccc1NC(=O)CCc1ccc(C)o1	1160 cells	-2% (inactive)
COc1ccc(S(=O)(=O)N(CC(=O)N/N=C/c2ccccc2C(=O)O)c2ccccc2OC)cc1	1300 cells	-0.3% (inactive)
O=C(NC(=O)N1CCSCC1)c1c(Cl)cccc1Cl	1280 cells	0.2% (inactive)
Cc1ccc(C(=O)NNC(=O)c2cc3cc4ccccc4nc3s2)cc1	719 cells	80.3% (active)
Nc1nonc1-c1nc2ccccc2n1CCC(=O)O	899 cells	-2% (inactive)
CCc1ccccc1NC(=O)CSc1nnc(CCNC(=O)OC(C)(C)C)o1	1310 cells	1% (inactive)
Nc1nonc1-c1nc2ccccc2n1Cc1ccc(F)cc1	778 cells	-0.5% (inactive)
COc1ccc(Cc2nnc(NC(=O)c3cc(OC)c(OC)c(OC)c3)s2)cc1OC	371 cells	53.4% (active)
Cc1ccc(S(=O)(=O)C2(S(=O)(=O)c3ccc(C)cc3)CCCC2)cc1	297 cells	67.3% (active)
COc1ccc(NC2=CC(=S)NC(C)(C)C2)cc1	1130 cells	-1.8% (inactive)
Cc1ccc(S(=O)(=O)N(C)CC(=O)OCC(=O)Nc2ccccc2)cc1	1320 cells	-1.1% (inactive)
Nc1nnn(CC(=O)N/N=C/c2ccc(O)cc2)n1	1300 cells	-1.2% (inactive)
CCc1nc2sc3c(Cl)ncnc3c2c2c1CCCC2	1350 cells	-1.6% (inactive)
CCOC(=O)c1cc(NC(=O)c2cccnc2)cc(C(=O)OCC)c1	1120 cells	0.3% (inactive)
O=C(NN1C(=O)C2CCCCC2C1=O)c1ccco1 (stereo unspecified)	1260 cells	0.6% (inactive)
Oc1ccc2ccccc2c1C=Nc1ccccc1	1230 cells	1.3% (inactive)
Cc1ccc(C(=O)NNC(=O)c2cccs2)cc1	1120 cells	-0.6% (inactive)
Cc1cc(C(=O)NNS(=O)(=O)c2ccccc2C(F)(F)F)nn1C(C)(C)C	1120 cells	-2.9% (inactive)
O=C(NNC(=S)NC1CC2CCC1C2)c1ccc(Cl)cc1 (stereo unspecified)	1150 cells	-1.4% (inactive)
O=C(O)C1CCN(C(=O)c2cc(F)cc3c2OCOC3)CC1	1200 cells	-2.6% (inactive)
CC[C@]1(O)CC2CN(CCc3c([nH]c4ccccc34)[C@@](C(=O)OC)(c3cc4c(cc3OC)N(C=O)[C@H]3[C@@](O)(C(=O)OC)[C@H](OC(C)=O)[C@]5(CC)C=CCN6CC[C@]43[C@@H]65)C2)C1 (stereo partly specified)	617 cells	62.5% (active)

Compound	cell count	nuclear translocation activity
COc1ccc(-c2cc(C(=O)NCc3ccco3)no2)cc1OC	1220 cells	-1.7% (inactive)
Cc1ccc(S(=O)(=O)N2CCCC2CO)cc1 (stereo unspecified)	831 cells	-0.4% (inactive)
O=C(N/N=C/c1ccc([N+](=O)[O-])cc1)c1c[nH]c2ccccc12	1150 cells	-1.5% (inactive)
Cc1cc(C(=O)OCC(=O)NCc2ccco2)c(C)n1-c1ccccc1	337 cells	94.1% (active)
CCN(CC)CCCN=Cc1c(O)n(-c2ccc(C)cc2)c(=O)c2ccccc12	1350 cells	-0.1% (inactive)
COc1ccc(CNC(=O)C2CC(c3ccc(C(F)(F)F)cc3)=NO2)cc1 (stereo unspecified)	1110 cells	2.2% (inactive)
COc1ccc(CCNC(=O)C(=O)NCC2CCNCC2)cc1OC	1380 cells	-1.5% (inactive)
COC(=O)c1sc(SC)c(S(=O)(=O)C(C)C)c1N/N=C(\C#N)S(=O)(=O)c1ccccn1	1240 cells	-2.6% (inactive)
C/C(=N\NC(=O)c1cccnc1)c1ccc(-c2ccccc2)cc1	1160 cells	-0.7% (inactive)
COc1ccc(CCN2C(=O)CC(N3CCC(C(N)=O)CC3)C2=O)cc1OC (stereo unspecified)	1240 cells	0.6% (inactive)
O=C(NC1=NCCS1)c1ccc(Cl)s1	998 cells	1.4% (inactive)
Cc1cc(C(=O)NCCc2ccc(Cl)cc2)n(-c2ccccc2)n1	1320 cells	-0.3% (inactive)
Cc1nnc2n1N=C(c1ccc3c(c1)NC(=O)CO3)CS2	1300 cells	-0.7% (inactive)
O=c1[nH]nc(SCCS(=O)(=O)c2ccc(F)cc2)n1-c1ccccc1C(F)(F)F	1270 cells	2.8% (inactive)
O=C(Nc1cccnc1)c1cc([N+](=O)[O-])ccc1Cl	1370 cells	-0.7% (inactive)
O=C(O)c1ccccc1OCc1ccccc1Cl	1320 cells	-1.2% (inactive)
COc1ccc(C(=O)N/N=C2\CCS(=O)(=O)c3ccc(F)cc32)cc1OC	1320 cells	0.5% (inactive)
COc1cc(OC)cc(/C(N)=N/O)c1	1310 cells	0.5% (inactive)
COCCNC(=S)N1CCN(C)CC1	1380 cells	-0.3% (inactive)
c1csc(-c2nnc(COc3ncnc4sccc34)o2)c1	1250 cells	2.6% (inactive)
